From PubChem
Only some compounds are listed: those with a hit (about 1.3% of all), similar ones and a draw of the others.
Yeast growth inh = chemicals that inhibit yeast BB579 growth in restrictive medium (lifespan-shortening candidates); inhibition, % at 10 µM; S. cerevisiae BB579 growth, OD615, 48 h; hit rate 0.51% among 140,000;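 active means inhibition above a set limit, 3 SD over the mean compound inhibition, cut at about 44% in these data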
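Test system: S. cerevisiae DeaD strain BB579 yeast; Medium: restrictive CSMM-D medium; Compound: one dose, 10 µM compound with 0.25% DMSO; Incubation: 4 h cell preincubation, 48 h compound exposure, 30 °C humidified; Signal: OD at 615 nm; Benchmarks: amphotericin B at 10 µg/mL as positive control.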
Yeast life ext = yeast lifespan extension; S. cerevisiae growth with nicotinamide, OD615; deaD strain in restrictive glucose medium; inhibition of the nicotinamide effect, % at 10 µM; hit rate 0.68% among 130,000;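 active means inhibition above a set limit, placed 3 SD over the median of all compounds, cut at about 26% in these data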;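 further: 0% = nicotinamide-treated wells and 100% = cells grown without nicotinamide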
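System: Modified budding yeast, DeaD strain | Buffer or medium: Restrictive glucose medium | Also added: 1.5 mM nicotinamide | Doses: 10 µM single point, 0.25% DMSO | Schedule: 48 h compound exposure at 30 °C, humidified | Detection: Absorbance at 615 nm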
HMGR II inh = inhibitors of class II HMG-CoA reductase from Enterococcus faecalis. purified E. faecalis HMGR, NADPH absorbance 340 nm kinetic. inhibition, % at 10 µM. hit rate 0.41% among 190,000. AID 1066;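 active means inhibition above a set limit, the median over all tested compounds plus 3 SD, cut at about 9.5% in these data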;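 further: enzyme runs in reverse so mevalonate oxidation gives rising NADPH absorbance; 0% = complete reaction with DMSO and 100% = background rate lacking mevalonate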
SDO1 yeast rescue = sdo1-depleted yeast growth rescue. hit rate 0.21% among 140,000. S. cerevisiae sdo1-depleted JHY4D growth rescue, OD600 30 h; active compounds read high; pdr5 snq2 efflux-pump mutant strain. AID 817. z-score at 10 µM;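 active means z-score above 3 at both the 24 hr and the 30 hr optical density reads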;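 further: z-score against mean and SD of all compound wells on the same plate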
* hit, by the source's call.

`CC(c1ccco1)N(C(=O)c1ccccc1NS(=O)(=O)c1cccc([N+](=O)[O-])c1)c1ccccn1` (centres undefined) gave Yeast growth inh -20, Yeast life ext 34*, HMGR II inh -1 and SDO1 yeast rescue -0.86.
CCn1ncc(C2=NOC(C(=O)NCc3ccccc3)C2)c1C (centres undefined) was read as Yeast growth inh -13, Yeast life ext -6, HMGR II inh 0 and SDO1 yeast rescue 1.1.
CC(NC1CCCC1)c1ccccc1 (centres undefined) was read as HMGR II inh -1.
Oc1ccc(/C=N/N=C(c2ccccc2)c2ccccc2)c(O)c1O was read as Yeast growth inh 90*, Yeast life ext -13, HMGR II inh -5 and SDO1 yeast rescue -1.4.
O=C(COc1ccccc1)NNC(=S)NC(=O)c1ccc(Cl)cc1Cl was read as Yeast growth inh 88*, HMGR II inh -3 and SDO1 yeast rescue -1.4.
Screening COC(=O)C(=O)/C=C(\O)c1ccc(C)cc1 returned Yeast growth inh -20, Yeast life ext 73*, HMGR II inh -3 and SDO1 yeast rescue -0.03.
For c1ccc(SSc2ccccc2)cc1 the results were Yeast growth inh 3, Yeast life ext 28*, HMGR II inh -11 and SDO1 yeast rescue 0.14.
`Cc1cc(NC(=O)CCS(=O)(=O)c2nc(-c3ccccc3)cc(C(F)(F)F)n2)no1` gave Yeast growth inh -22, HMGR II inh -3 and SDO1 yeast rescue -2.1.
For O=C(NCC1CCCN(Cc2ccc3nonc3c2)C1)c1ccc(F)cc1 (centres undefined) the results were HMGR II inh -2.
Screening N#C/C(=C\c1ccc2c(c1)OCCO2)C(=O)NC1CCCCC1 returned Yeast growth inh -17, Yeast life ext 2, HMGR II inh -2 and SDO1 yeast rescue -0.7.
`COC(=O)c1c(NC(=O)Cc2cccs2)sc(C(=O)N2CCCCC2)c1C` gave Yeast growth inh -36, Yeast life ext 29*, HMGR II inh -4 and SDO1 yeast rescue -0.46.
Screening Cc1nc(SC2CC(=O)N(c3ccccc3)C2=O)n[nH]1 (centres undefined) returned HMGR II inh 13*.
Screening CCCC(=O)NCCc1cc(OC)c(OC)cc1Br returned Yeast growth inh -24, Yeast life ext -2, HMGR II inh -7 and SDO1 yeast rescue 1.7.
O=S(=O)(/N=C(\Sc1ccc(Cl)cc1)c1ccccc1)c1ccccc1 was read as Yeast growth inh 88*, Yeast life ext -21, HMGR II inh -6 and SDO1 yeast rescue -2.1.
Screening COc1cccc(C2=NOC(C(=O)Nc3cccnc3Cl)C2)c1 (centres undefined) returned HMGR II inh -1.
Screening CCCCCC1CCC(C(=O)O)CC1 (centres undefined) returned Yeast growth inh 52*, Yeast life ext -7, HMGR II inh -1 and SDO1 yeast rescue -0.08.
For CCCNC(=O)CN(C1CCCCC1)S(C)(=O)=O the results were Yeast growth inh -45, Yeast life ext -4, HMGR II inh -1 and SDO1 yeast rescue 0.88.
For O=C(NC(=S)Nc1nc2c(s1)CCCC2)c1ccc(C(=O)c2ccccc2)cc1 the results were Yeast growth inh -33, Yeast life ext 2, HMGR II inh -3 and SDO1 yeast rescue -0.22.
For COC(=O)Cc1cc(=O)n(-c2nc3ccccc3[nH]2)[nH]1 the results were Yeast growth inh 72*, Yeast life ext -6, HMGR II inh -3 and SDO1 yeast rescue 0.66.
`O=C(Nc1ccccc1Cl)c1ccccc1Cl` gave Yeast growth inh 3, Yeast life ext -16, HMGR II inh -3 and SDO1 yeast rescue -0.2.
Screening CN=C(C)c1c(O)c2ccccc2oc1=O returned Yeast growth inh -7, Yeast life ext 2, HMGR II inh -8 and SDO1 yeast rescue 0.1.
For CCN(C(=O)c1ccc2c(Cl)c3c(nc2c1)CCC3)c1cccc(C)c1 the results were Yeast growth inh -38, Yeast life ext 39*, HMGR II inh 4 and SDO1 yeast rescue -1.4.
For Cc1ccc(Oc2nc(CN3CCOCC3)nc3sc4c(c23)CCC(C)C4)cc1C (centres undefined) the results were Yeast growth inh 81*, Yeast life ext -8, HMGR II inh 0 and SDO1 yeast rescue -1.7.
`O=Cc1c(Cl)nc2ccccn12` gave HMGR II inh 0.
For COc1ccc(NC(=O)c2ccc3c(c2)n(C)c(=O)n3C)cc1 the results were Yeast growth inh -30, Yeast life ext -4, HMGR II inh 21* and SDO1 yeast rescue -0.47.
S=C(Nc1ccc(Br)cc1)NC1CCCCC1 was read as Yeast growth inh -30, Yeast life ext 0, HMGR II inh 3 and SDO1 yeast rescue -0.49.
CCCCCN(C(=O)NC(=O)Nc1ccccc1C)S(=O)(=O)c1ccccc1 was read as Yeast growth inh 9, Yeast life ext -4, HMGR II inh 0 and SDO1 yeast rescue -0.53.
For O=C(Cn1ncc2ccccc21)N1CCN(c2cccc(C(F)(F)F)c2)CC1 the results were Yeast growth inh -33, HMGR II inh 18* and SDO1 yeast rescue -0.86.
CCOC(=O)/C(=C\c1ccc(OC(F)F)cc1)C1=Nn2c(nnc2-c2ccc(Cl)cc2)SC1 was read as Yeast growth inh 2, Yeast life ext -1, HMGR II inh -7 and SDO1 yeast rescue -0.73.
`Clc1cc2nc3ccccn3c2cc1Cl` gave Yeast growth inh 43*, Yeast life ext -32, HMGR II inh -4 and SDO1 yeast rescue -0.56.
`O=C(Cc1ccccc1[N+](=O)[O-])N1CCc2ccccc2C1` gave HMGR II inh 5.
Screening CC(=O)NNc1ncnc2c1cnn2-c1ccc(C)cc1 returned HMGR II inh -2.
For Cc1ccc(S(=O)(=O)n2[nH]c(=O)cc2NC(=O)c2cccs2)cc1 the results were HMGR II inh 11*.
Screening CCCCc1c(CCC)c(=N)c2ccccc2n1C returned Yeast growth inh 6, Yeast life ext -5, HMGR II inh -3 and SDO1 yeast rescue 0.87.
For CC(C)N(C(=O)CSc1nnc(CN2CCCCCC2=O)n1-c1ccccn1)C(C)C the results were Yeast growth inh -59, Yeast life ext 31, HMGR II inh -2 and SDO1 yeast rescue 0.45.
`CCOc1cccc2sc(NN)nc12` gave HMGR II inh -6.
Screening CCOCCCn1c(=S)[nH]c2cc(C(=O)NCC(OC)OC)ccc2c1=O returned HMGR II inh -1.
`Cc1cc(C)n(-c2cccc(C(=O)O)c2)n1` gave HMGR II inh -4.
`Cc1ccc2cccnc2c1N` gave HMGR II inh -3.
For CCCCc1ccc(NC(=S)Nc2ccc(Nc3ccc(OC)cc3)cc2)cc1 the results were Yeast growth inh 56*, Yeast life ext -5, HMGR II inh -7 and SDO1 yeast rescue -1.4.
Screening CCOc1ccc2nc(NCCNC(=O)Nc3ccccc3)c(C#N)cc2c1 returned Yeast growth inh 31, Yeast life ext 104*, HMGR II inh 2 and SDO1 yeast rescue -0.01.
`Cc1cc(C)cc(Nc2c(F)c(F)c(F)c(F)c2C(=O)O)c1` gave HMGR II inh 9.6*.
